Assay [1] is described as follows: Insulinotropic activity in rat RIN5F cells assessed as glucose dependent insulin secretion per ug of total protein at 10 uM. Type of assay: functional. Summed up:
(§1)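 RIN5F cells seeded at 0.2×10^6 per well and grown overnight to 80% confluence. Preincubated 40 min in Krebs-Ringer Hepes buffer (1.1 mM glucose, 0.5% BSA, pH 7.4). Then exposed 30 min at 37 °C to compound with 16.7 mM glucose. Supernatant insulin by rat insulin ELISA, normalized to total protein (pg/μg/h). n = 3, mean ± SD.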

Assay [2] can be described thus: Insulinotropic activity in rat RIN5F cells assessed as glucose dependent insulin secretion per ug of total protein at 1 uM. Type of assay: functional. Summed up:
as §1

Assay [3] can be described thus: Insulinotropic activity in rat RIN5F cells assessed as glucose dependent insulin secretion per ug of total protein at 0.1 uM. Type of assay: functional. Summed up:
as §1

A short description of assay [4]: Insulinotropic activity in rat RIN5F cells assessed as insulin secretion per ug of total protein at 10 uM. It is filed as functional. Summed up: (§2)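 RIN5F cells seeded at 0.2×10^6 per well, grown overnight to 80% confluence, then preincubated 40 min in Krebs-Ringer Hepes buffer (1.1 mM glucose, 0.5% BSA, pH 7.4). Incubated 30 min at 37 °C with compound in the absence of glucose (0 mM). Secreted insulin by rat insulin ELISA, normalized to total protein (pg/μg/h). n = 3, mean ± SD.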

Assay [5] is described as follows: Insulinotropic activity in rat RIN5F cells assessed as insulin secretion per ug of total protein at 0.1 uM. Type of assay: functional. Summed up:
as §2

The nature of assay [6]: Insulinotropic activity in rat RIN5F cells assessed as insulin secretion per ug of total protein at 1 uM. It is filed as functional. Summed up:
as §2

Assay [7] relates to Mus musculus. The experiment in a line: Antidiabetic activity in ip dosed overnight fasted C57BL/6J mouse assessed as serum insulin level by ELISA. It is filed as functional, organism-based. Summed up: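 Male C57BL/6J mice (8–12 weeks, 25–30 g), randomized into groups of n = 6 by fed glucose and fasted overnight. Single ip dose of 1, 10 or 100 μM/kg/10 mL, suspended in normal saline (saline vehicle control). Retro-orbital blood taken under light ether at 30 min. Serum stored at -70 °C, then assayed by rat/mouse insulin ELISA. Mean ± SEM.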
In general terms: An ELISA detects its analyte on a solid surface through an enzyme-linked reagent.

Assay [8] relates to Mus musculus. The experiment in a line: Antidiabetic activity in overnight fasted C57BL/6J mouse assessed as reduction in serum glucose level at 1 uM to 100 uM, ip after 120 mins. Type of assay: functional, organism-based. Summed up: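 Male C57BL/6J mice (8–12 weeks, 25–30 g), n = 6 per group, fasted overnight. Single ip dose of 1, 10 or 100 μM/kg/10 mL in saline (saline vehicle control). Retro-orbital blood under light ether at 0, 30, 60 and 120 min. Serum glucose by GOD/POD method, duplicate samples. Baseline-corrected curves and 0–120 min AUC; mean ± SEM.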

Assay [9] relates to Mus musculus. The assay is described as follows: Antidiabetic activity in overnight fasted C57BL/6J mouse assessed as reduction in serum glucose level at 1 uM to 100 uM, ip after 30 mins. It is filed as functional, organism-based. Summed up: (§3)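 Male C57BL/6J mice (8–12 weeks, 25–30 g, bred in-house) randomized into groups (n = 6) by fed glucose, fasted overnight with water ad libitum. Compounds suspended in normal saline given ip at 1, 10 and 100 μM/kg/10 mL right after 0 min bleed. Retro-orbital blood under light ether at 0, 30, 60, 120 min; serum glucose by GOD/POD method, duplicate samples; mean ± SEM.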

The subject of assay [10] is Mus musculus. The experiment in a line: Antidiabetic activity in overnight fasted C57BL/6J mouse assessed as reduction in serum glucose level at 1 uM to 100 uM, ip after 60 mins. It is filed as functional, organism-based. Summed up: as §3

Activity calls are given as the source filed them. The rule behind the calls is not given here.

For `Clc1cnc2[nH]cc(C3=NCCN3)c2c1`, the results for the Activity in assay [1], in [2] and in [3] were 29.6 pg/h, 15.2 pg/µg/h and 12.4 pg/h, respectively.

In the case of `c1cnc2sc(C3CCCCC3)c(C3=NCCN3)c2c1`, the Activity turned out to be 28.1 pg/h in assay [1], 14.7 pg/µg/h in assay [2] and 12.6 pg/h in [3].

Regarding `CCc1[nH]c2ncccc2c1C1=NCCN1`, the Activity in assay [1] is 29.1 pg/h; in assay [2] it was 16.4 pg/µg/h; in [3] it was 13.3 pg/h.

For `c1ccc(Cc2sc3ncccc3c2C2=NCCN2)cc1`, the Activity in [1] is 31.6 pg/h; in assay [2], 18.8 pg/µg/h; in [3] it was 14.4 pg/h.

`Cc1[nH]c2ncccc2c1C1=NCCN1`: the Activity in [1] was 32.4 pg/h; in [2], 18 pg/µg/h; in [3], 14.9 pg/h.

Consider `Clc1cnc2sc(C3CCCCC3)c(C3=NCCN3)c2c1`, for which the Activity turned out to be 28.7 pg/h in [1], 15.1 pg/µg/h in [2] and 12.9 pg/h in [3].

Consider `c1cnc2scc(C3=NCCN3)c2c1`, for which the Activity was 28.2 pg/h in assay [1], 14.2 pg/µg/h in assay [2] and 12.2 pg/h in [3].

Take `c1ccc(-c2sc3ncccc3c2C2=NCCN2)cc1`: the Activity in [1] worked out at 31.9 pg/h; in assay [2], 18 pg/µg/h; in assay [3] it was 14.7 pg/h.

For `c1ccc(Cc2[nH]c3ncccc3c2C2=NCCN2)cc1`, the Activity in assay [1] turned out to be 32.6 pg/h; in assay [2], 18.2 pg/µg/h; in [3] it was 14.8 pg/h.

For the molecule `CCc1[nH]c2ncc(Cl)cc2c1C1=NCCN1`, the Activity in [1] came to 39.9 pg/h; in assay [2], 26.1 pg/µg/h; in assay [3] it was 18.9 pg/h.

Consider `CCCCNC(=O)NS(=O)(=O)c1ccc(C)cc1` [TOLBUTAMIDE], for which the Activity in [1] amounted to 35.2 pg/h; in assay [4], 34.4 pg/h; in [5], 19.7 pg/h; in assay [6], 20.7 pg/h; in assay [3] it was 20 pg/h.

`c1cnc2[nH]c(C3CCCCC3)c(C3=NCCN3)c2c1`: the Activity turned out to be 28 pg/h in assay [1], 14.3 pg/µg/h in [2] and 12.4 pg/h in assay [3].

Consider `Clc1cnc2[nH]c(C3CCCCC3)c(C3=NCCN3)c2c1`, for which the Activity stood at 28.9 pg/h in assay [1], 15 pg/µg/h in assay [2] and 12.6 pg/h in assay [3].

On to `Clc1cnc2scc(C3=NCCN3)c2c1`, for which the Activity in [1] was 29 pg/h; in assay [2], 15 pg/µg/h; in assay [3], 12.6 pg/h.

`Cc1sc2ncc(Cl)cc2c1C1=NCCN1`: the Activity is 41.5 pg/h in [1], “Dose-dependent effect” in the assay on Mus musculus [7], 27.5 pg/µg/h in assay [2] and 19.2 pg/h in assay [3]. For the same molecule, the outcome in the assay on Mus musculus [8] was Active.

In the case of `c1cnc2[nH]cc(C3=NCCN3)c2c1`, the Activity was 28 pg/h in assay [1], 14.1 pg/µg/h in assay [2] and 12.1 pg/h in [3].

With `c1ccc(-c2[nH]c3ncccc3c2C2=NCCN2)cc1`, the Activity in [1] stood at 32.5 pg/h; in assay [2], 18.1 pg/µg/h; in assay [3], 14.1 pg/h.

`Clc1cnc2[nH]c(Cc3ccccc3)c(C3=NCCN3)c2c1`: the Activity came to 31.9 pg/h in assay [1], 18.3 pg/µg/h in [2] and 14.4 pg/h in assay [3].

In the case of `Clc1cnc2sc(Cc3ccccc3)c(C3=NCCN3)c2c1`, the Activity is 31.9 pg/h in [1], 18.2 pg/µg/h in [2] and 13.9 pg/h in assay [3].

On to `Cc1[nH]c2ccc(Cl)cc2c1C1=NCCN1`, for which the figures for the Activity in assay [1], in [2] and in [3] were 36.5 pg/h, 22.4 pg/µg/h and 16.3 pg/h, respectively. The outcome in the assay on Mus musculus [9] and in the assay on Mus musculus [10] was Active.

In the case of `CCc1sc2ncc(Cl)cc2c1C1=NCCN1`, the Activity in assay [1] turned out to be 39.8 pg/h; in [2], 26.5 pg/µg/h; in assay [3] it was 18.5 pg/h.

With `Clc1cnc2sc(-c3ccccc3)c(C3=NCCN3)c2c1`, the Activity in assay [1] turned out to be 39 pg/h; in assay [2], 25.4 pg/µg/h; in assay [3], 18 pg/h.

Regarding `Cc1sc2ncccc2c1C1=NCCN1`, the Activity turned out to be 31.8 pg/h in [1], 18.9 pg/µg/h in assay [2] and 14.5 pg/h in [3].

Take `Cc1[nH]c2ncc(Cl)cc2c1C1=NCCN1`: the Activity was 41.7 pg/h in assay [1], “Dose-dependent effect” in the assay on Mus musculus [7], 27.7 pg/µg/h in assay [2] and 19.3 pg/h in assay [3]. Besides, the result with Mus musculus [8] was Active.

For `Clc1cnc2[nH]c(-c3ccccc3)c(C3=NCCN3)c2c1`, the values for the Activity in [1], in assay [2] and in [3] were 39.2 pg/h, 25.5 pg/µg/h and 18.2 pg/h, respectively.

For `CCc1sc2ncccc2c1C1=NCCN1`, the Activity in assay [1] worked out at 29.1 pg/h; in [2], 15.5 pg/µg/h; in assay [3], 13 pg/h.
